Source: ChEMBL document CHEMBL3232885, “Synthesis, characterization and pharmacological screening of some novel 5-imidazopyrazole incorporated polyhydroquinoline derivatives” (Eur J Med Chem, 2014)
≈ marks a conversion by molar mass, not a printed value.

Columns and labels:
Streptococcus pneumoniae = assay: Antibacterial activity against Streptococcus pneumoniae MTCC 1936 assessed as growth inhibition after 24 to 48 hrs by broth microdilution method; format: functional
How it was run: (§1)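 Bacteria were grown in Mueller-Hinton broth with inoculum adjusted to 10⁸ CFU mL⁻¹ by turbidity. Compounds were serially diluted in 2% aqueous DMSO and incubated at 37 °C overnight. Growth was checked by subculture at 24 and 48 h. MIC was taken as the highest dilution with no turbidity after spot subculture.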

Bacillus subtilis = assay: Antibacterial activity against Bacillus subtilis MTCC 441 assessed as growth inhibition after 24 to 48 hrs by broth microdilution method; format: functional; how it was run: as §1
Clostridium tetani = assay: Antibacterial activity against Clostridium tetani MTCC 449 assessed as growth inhibition after 24 to 48 hrs by broth microdilution method; format: functional
Escherichia coli = assay: Antibacterial activity against Escherichia coli MTCC 443 assessed as growth inhibition after 24 to 48 hrs by broth microdilution method; format: functional; how it was run: as §1
Salmonella typhi = assay: Antibacterial activity against Salmonella typhi MTCC 98 assessed as growth inhibition after 24 to 48 hrs by broth microdilution method; format: functional, Salmonella enterica subsp. enterica serovar Typhi; conditions: Salmonella enterica
Vibrio cholerae = assay: Antibacterial activity against Vibrio cholerae MTCC 3906 assessed as growth inhibition after 24 to 48 hrs by broth microdilution method; format: functional
Candida albicans = assay: Antifungal activity against Candida albicans MTCC 227 assessed as growth inhibition after 24 to 48 hrs by broth microdilution method; format: functional
How it was run: (§2)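 Fungal nutrition used Sabouraud Dextrose broth with inoculum at 10⁸ CFU mL⁻¹ by turbidity. Serial compound dilutions were made in 2% DMSO in water. Growth was noted on subculture after 24 and 48 h. MIC was taken as the highest dilution preventing visible turbidity after spot subculture.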

Aspergillus fumigatus = assay: Antifungal activity against Aspergillus fumigatus MTCC 3008 assessed as growth inhibition after 24 to 48 hrs by broth microdilution method; format: functional; how it was run: as §2
[1] = test system: Mycobacterium tuberculosis; assay: Antitubercular activity against Mycobacterium tuberculosis H37Rv assessed as inhibition of colony formation at 250 ug/mL after 2 to 4 weeks by Lowensteine-Jensen method relative to control; format: functional
[2] = test system: Mycobacterium tuberculosis; assay: Antitubercular activity against Mycobacterium tuberculosis H37Rv assessed as inhibition of colony formation at 100 ug/mL after 2 to 4 weeks by Lowensteine-Jensen method relative to control; format: functional
Plasmodium falciparum = assay: Antimalarial activity against chloroquine/quinine sensitive Plasmodium falciparum assessed as parasite growth inhibition after 48 hrs; format: functional, organism-based

SMILES | MIC (Streptococcus pneumoniae) [µg/mL] | MIC (Bacillus subtilis) [µg/mL] | MIC (Clostridium tetani) [µg/mL] | MIC (Escherichia coli) [µg/mL] | MIC (Salmonella typhi) [µg/mL] | MIC (Vibrio cholerae) [µg/mL] | MIC (Candida albicans) [µg/mL] | MIC (Aspergillus fumigatus) [µg/mL] | inhibition at 250 µg/mL [1] [%] | inhibition at 100 µg/mL [2] [%] | IC50 (Plasmodium falciparum) [µg/mL]
Cc1nn(-c2ccccc2)c(-n2ccnc2)c1C1C(C(N)=O)=C(N)N(c2ccc(O)cc2)C2=C1C(=O)CCC2 (configuration not stated) | 250 (≈ 479 µM) | 200 (≈ 383 µM) | 200 (≈ 383 µM) | 200 (≈ 383 µM) | 100 (≈ 192 µM) | 500 (≈ 959 µM) | 1000 (≈ 1920 µM) | 1000 (≈ 1920 µM) | 67 | 60 | 0.033 (≈ 0.0633 µM)
CCOC(=O)C1=C(N)N(c2ccc(Cl)cc2)C2=C(C(=O)CC(C)(C)C2)C1c1c(C)nn(-c2ccccc2)c1-n1ccnc1 (configuration not stated) | 125 (≈ 209 µM) | 100 (≈ 167 µM) | 125 (≈ 209 µM) | 100 (≈ 167 µM) | 100 (≈ 167 µM) | 200 (≈ 335 µM) | > 1000 | 500 (≈ 837 µM) | 63 | 58 | 0.057 (≈ 0.0955 µM)
